Entries after “also recorded” stand apart in the source; their conditions may differ.
Tests used:
[1] = Dietary exposure estimates; parameters: species or system human
[2] = In vitro metabolism by rat liver microsomes; assay type: in vitro ADME, Sprague-Dawley rat; settings: S807 incubation, relative to S807 at time = 0
[3] = system: S. typhimurium strains TA98, TA100, TA1535, TA1537 and E. coli strain WP2 uvrA; assay: Bacterial reverse mutation test; assay type: cell-based; settings: 21–5000 μg/plate, plate incorporation and pre-incubation, ±S9
Summary of the method: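 The assay followed OECD Guideline 471 and used S. typhimurium TA98, TA100, TA1535 and TA1537 and E. coli WP2 uvrA. It was run with and without S9 from livers of Aroclor 1254-treated Sprague-Dawley rats. One compound was tested at 21–5000 μg/plate by plate incorporation and pre-incubation. The other was tested at 50–5000 μg/plate in an initial toxicity-mutation test and a confirmatory mutation test.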

Sprague-Dawley Rats [4] = assay: 13-week subchronic toxicity study on S807; assay type: in vivo, Crl:CD(SD)IGS BR rats; settings: 2, 10, 20 mg/kg bw/day food ad-mix, 13 weeks
Summary of the method: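 Crl:CD(SD)IGS BR rats, 20/sex/group, were given the test compound in the diet at 0 (control), 2, 10 or 20 mg/kg bw/day for 93 consecutive days.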

[5] = In vitro metabolism by human liver microsomes; assay type: in vitro ADME; settings: S807 incubation, relative to S807 at time = 0
[6] = system: Chinese hamster ovary cells (CHO-WBL); assay: In vitro chromosome aberration test, CHO-WBL cells; assay type: cell-based
[7] = Pharmacokinetics of S807 in rats, single iv or oral dose; assay type: in vivo, Sprague-Dawley rats; settings: for AUC(0-t) / Cmax / Tmax / Vd / half-life / clearance / bioavailability: Sprague-Dawley, rat, plasma; for clearance: CL (clearance), iv 1 mg/kg bw; for AUClast Ratio / Cmax Ratio: vs 20 mg/kg bw dose
Summary of the method: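 Sprague-Dawley rats, 4/sex, received a 1 mg/kg bw IV bolus in 20% PEG400/10% ethanol/2% DMSO/68% saline. Sampling was via jugular cannula at pre-dose and 2 min to 8 h. Oral groups (4/sex/group) were gavaged once with 20, 50 or 200 mg/kg bw in 1% methylcellulose and sampled from 15 min to 24 h. Plasma was assayed for parent and metabolites.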

[8] = In vivo metabolism of S807 in rats; parameters: species or system Sprague-Dawley rats; settings: male and female pooled rat plasma, 1 h post dose, 200 mg/kg bw oral
Sprague-Dawley Rats [9] = assay: 21-day dose-range finding toxicity study on S807; assay type: in vivo, Crl:CD(SD)IGS BR rats; settings: 50, 100, 200 mg/kg bw/day food ad-mix, 21 days
Summary of the method: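 Dose-range finder for the 90-day study. Crl:CD(SD)IGS BR rats, 5/sex/group, received the test compound continuously in the diet at 50, 100 or 200 mg/kg bw/day for 21 days. One group of 5/sex served as control and received the vehicle diet.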

[10] = system: Male Swiss albino (CD-1) mice, bone marrow PCEs; assay: In vivo micronucleus assay in mice, S807
Summary of the method: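 Swiss Albino (CD-1) mice received a single intraperitoneal injection of the test compound as a DMSO solution (132 mg/mL). Range finding used 3/sex/group at 500, 1000 or 2000 mg/kg bw, then added groups at 800 (3/sex) and 700 (3 males). The definitive phase used 175, 350 and 700 mg/kg bw, 21 animals/group. Readouts were bone-marrow mnPCE incidence and PCE/total erythrocyte ratio versus vehicle. Cyclophosphamide was the positive control.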

[11] = oral gavage 20 mg/kg bw, female
[12] = oral gavage 50 mg/kg bw, female
[13] = oral gavage 200 mg/kg bw, female

CCCC(CCC)NC(=O)c1ccc2c(c1)OCO2 [S807, N-(heptan-4-yl)benzo[d][1,3]dioxole-5-carboxamide]
NOEL as times the estimated dietary exposure (mTAMDI) ([1]; NOEL 20 mg/kg bw/day): 2560 times | margin of safety, NOEL vs estimated use ([1]; NOEL 20 mg/kg bw/day vs 4.9 μg/kg bw/day): > 4000 fold | % MS (EIC) Peak Area ([2]; 10 min): 70.0% | % MS (EIC) Peak Area ([2]; 20 min): 34.0% | Reverse mutation (in vitro), Result [3]: not mutagenic; also recorded: Negative | Findings (Sprague-Dawley Rats [4]): No test-article related findings | NOEL (Sprague-Dawley Rats [4]): 20 mg/kg bw/day | % MS (EIC) Peak Area ([5]; 10 min): 89.4% | % MS (EIC) Peak Area ([5]; 20 min): 80.8% | % MS (EIC) Peak Area ([5]; 60 min): 65.0% | Chromosome aberration (in vitro), Result ([6]; 21–5000 μg/mL, 3 h −S9, 3 h +S9, 18 h −S9): did not induce chromosomal aberrations; also recorded: Negative | test article concentration with precipitate in the cell cultures ([6]; all conditions): ≥ 62 µg/mL | AUC(0-t) ([7]; female, iv, 1 mg/kg): 342 ± 81.4 ng·h/mL | Cmax ([7]; female, iv, 1 mg/kg): 949 ± 222 ng/mL | Tmax ([7]; female, iv, 1 mg/kg): 0.033 h | Vd ([7]; female, iv, 1 mg/kg): 5.61 L/kg | half-life ([7]; female, iv, 1 mg/kg): 3.02 ± 0.92 h | clearance ([7]; female, iv, 1 mg/kg, female rat): 47.2 mL/min/kg | AUC(0-t) ([7]; female, po, 20 mg/kg): 166 ± 72.2 ng·h/mL | Cmax ([7]; female, po, 20 mg/kg): 187 ± 87.6 ng/mL | Tmax ([7]; female, po, 20 mg/kg): 0.25 h | bioavailability ([7]; female, po, 20 mg/kg): 2.43% | half-life ([7]; female, po, 20 mg/kg): 1.07 ± 0.67 h | AUC(0-t) ([7]; female, po, 50 mg/kg): 1410 ± 1020 ng·h/mL | Cmax ([7]; female, po, 50 mg/kg): 529 ± 379 ng/mL | Tmax ([7]; female, po, 50 mg/kg): 1 h | bioavailability ([7]; female, po, 50 mg/kg): 8.25% | half-life ([7]; female, po, 50 mg/kg): 1.17 ± 0.16 h | AUC(0-t) ([7]; female, po, 200 mg/kg): 108000 ± 27900 ng·h/mL | Cmax ([7]; female, po, 200 mg/kg): 9150 ± 2410 ng/mL | Tmax ([7]; female, po, 200 mg/kg): 3 h | bioavailability ([7]; female, po, 200 mg/kg): 158% | half-life ([7]; female, po, 200 mg/kg): 2.62 ± 0.2 h | CL as % of hepatic blood flow ([7]; iv, females): 85.5% | CL as % of hepatic blood flow ([7]; iv, males): 55.6% | AUC(0-t) ([7]; male, iv, 1 mg/kg): 491 ± 33.3 ng·h/mL | Cmax ([7]; male, iv, 1 mg/kg): 1110 ± 237 ng/mL | Tmax ([7]; male, iv, 1 mg/kg): 0.033 h | Vd ([7]; male, iv, 1 mg/kg): 4.63 L/kg | half-life ([7]; male, iv, 1 mg/kg): 3.02 ± 0.24 h | clearance ([7]; male, iv, 1 mg/kg, male rat): 30.7 mL/min/kg | AUC(0-t) ([7]; male, po, 20 mg/kg): 182 ± 70.5 ng·h/mL | Cmax ([7]; male, po, 20 mg/kg): 174 ± 95.1 ng/mL | Tmax ([7]; male, po, 20 mg/kg): 0.313 h | bioavailability ([7]; male, po, 20 mg/kg): 1.85% | half-life ([7]; male, po, 20 mg/kg): 1.14 ± 0.35 h | AUC(0-t) ([7]; male, po, 50 mg/kg): 4890 ± 4960 ng·h/mL | Cmax ([7]; male, po, 50 mg/kg): 1270 ± 1170 ng/mL | Tmax ([7]; male, po, 50 mg/kg): 1.5 h | bioavailability ([7]; male, po, 50 mg/kg): 19.9% | half-life ([7]; male, po, 50 mg/kg): 1.83 ± 0.61 h | AUC(0-t) ([7]; male, po, 200 mg/kg): 101000 ± 19500 ng·h/mL | Cmax ([7]; male, po, 200 mg/kg): 10500 ± 937 ng/mL | Tmax ([7]; male, po, 200 mg/kg): 4 h | bioavailability ([7]; male, po, 200 mg/kg): 103% | half-life ([7]; male, po, 200 mg/kg): 2.49 ± 0.07 h | AUClast Ratio [7, 11]: 1 | Cmax Ratio [7, 11]: 1 | AUClast Ratio ([7]; oral gavage 20 mg/kg bw, male): 1 | Cmax Ratio ([7]; oral gavage 20 mg/kg bw, male): 1 | AUClast Ratio [7, 12]: 8.49 | Cmax Ratio [7, 12]: 2.83 | AUClast Ratio ([7]; oral gavage 50 mg/kg bw, male): 26.9 | Cmax Ratio ([7]; oral gavage 50 mg/kg bw, male): 7.30 | AUClast Ratio [7, 13]: 651 | Cmax Ratio [7, 13]: 48.9 | AUClast Ratio ([7]; oral gavage 200 mg/kg bw, male): 555 | Cmax Ratio ([7]; oral gavage 200 mg/kg bw, male): 60.3 | MS (EIC) Peak Area [8]: 29,000,000 cps | Findings (Sprague-Dawley Rats [9]): Lower bw gain in females at 200 mg/kg bw/day; increased liver weight in females at 100 and 200 mg/kg bw/day; histomorphological changes in livers of both male and females at all doses | NOEL (Sprague-Dawley Rats [9]): < 50 mg/kg bw/day | Micronucleus formation (in vivo), Result ([10]; 175, 350, 700 mg/kg bw (ip)): neither clastogenic nor aneugenic; also recorded: Negative | dose groups with deaths within 48 h of treatment ([10]; range finding, ip): ≥ 800 mg/kg bw
